Laboratory results as given in paper PMC4002123 (Journal of Medicinal Chemistry, 2014).
“Also recorded” adds a separate entry of the source.

Tests used:
A549 cells = assay: Antiproliferative assay; type: cell-based, human; conditions: read-out: growth inhibition IC50, A549; A549, 72 h
How it was run: (§1)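 Seeded at 5 × 10^3 cells/well and grown 24 h. Medium then replaced with fresh medium holding test compound at a range of concentrations; DMSO below 0.25%. Incubated at 37 °C for 72 h. Resazurin added for 2 h, then fluorescence read at ex 560 / em 590 nm.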

HeLa cells [1] = assay: Antiproliferative assay; type: cell-based, human; conditions: read-out: growth inhibition IC50, HeLa, 72 h
How it was run: as §1

MDA-MB-231 cells [2] = assay: Antiproliferative assay; type: cell-based, human; conditions: read-out: growth inhibition IC50, MDA-MB-231; MDA-MB-231, 72 h
How it was run: as §1

HeLa cells [3] = assay: Immunofluorescence of interphase microtubules, HeLa; type: cell-based, human; conditions: 1 μM, 24 h
How it was run: (§2)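 Cells grown on chamber slides and exposed to DMSO vehicle or test compound, then fixed in 3.7% formaldehyde and permeabilised for 4 min with 0.1% Triton X-100 in PBS. Blocked 1 h in PBS/1% BSA with calf serum. Stained with mouse anti-β-tubulin (1:200), then Alexa 488 goat anti-mouse (1:200) for 2 h at room temperature. Imaged by fluorescence microscopy.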

[4] = test system: chick embryo chorioallantoic membrane; assay: Chick embryo chorioallantoic membrane; type: in vivo; conditions: collagen plug with bFGF + VEGF (BV), scored 4 days after treatment
How it was run: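 Fertilized chick eggs incubated 3 days at 37.5 °C, then shell-free in covered weighboats for 10 more days. Collagen onplants (2.1 mg/mL rat tail collagen, 10 ng/plug bFGF, 30 ng/plug VEGF) with or without test compound placed on CAM over nylon mesh; four per egg, at least three eggs. After 4 days, plugs on surviving embryos imaged and scored blind 0–3; means ± SEM.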

bovine brain tubulin = assay: Tubulin polymerization assay in vitro; type: biochemical; conditions: compared to vehicle
[5] = Mouse plasma concentrations after single oral dose; type: in vivo; conditions: mice, single oral dose 5 mg/kg
How it was run: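 Female C57BL/6 mice dosed once by oral gavage at 5 mg/kg, test compound dissolved in ethanol and given in PBS. Blood drawn from orbital sinus at 1, 3, 6 and 24 h after dosing. Each group of mice sampled only once.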

MDA-MB-231 cells [6] = assay: Immunofluorescence of interphase microtubules, MDA-MB-231; type: cell-based, human; conditions: 1 μM, 24 h
How it was run: as §2

[7] = test system: colchicine binding site of tubulin; assay: Competitive LC-MS/MS binding assay, colchicine binding site; conditions: colchicine 1.2 μM, tubulin 1.3 mg/mL, 37 °C, 1 h; highest value reached

Row | Compound | IC50 (A549 cells) | IC50 (HeLa cells [1]) | IC50 (MDA-MB-231 cells [2]) | plasma concentration at 6 h [5] | plasma concentration at 24 h [5] | relative binding capacity, % of colchicine binding [7] | peak plasma concentration [5] | effect on interphase microtubule network (HeLa cells [3]) | inhibition of new vessel growth (angiogenesis score, scale 0-3) [4] | inhibition of tubulin polymerization (bovine brain tubulin; compound at 10 μM) | effect on interphase microtubule network (MDA-MB-231 cells [6]) | inhibition of tubulin polymerization (bovine brain tubulin; compound at 1 μM)
1 | 5-Bromo-2-(3,4,5-trimethoxyphenyl)pyridine [2e] | > 25000 nM | 14000 ± 300 nM | 12050 ± 20 nM |  |  |  |  |  |  |  |  | 
2 | 5-Bromo-2-(2,4-dimethoxyphenyl)pyridine [2f] | > 100000 nM | > 25000 nM | > 100000 nM |  |  |  |  |  |  |  |  | 
3 | COc1ccc(-c2cccc(-c3ccc(OC)cc3OC)n2)cc1 [4h, 2-(2,4-Dimethoxyphenyl)-6-(4-methoxyphenyl)pyridine] |  |  |  |  |  |  | lower peak concentrations than CA-4 | dramatic reduction of the interphase microtubule network | inhibition of new vessel growth | remained ineffective against tubulin polymerization | dramatic reduction of the interphase microtubule network | failed to inhibit tubulin polymerization
4 | 2-(2,4-Dimethoxyphenyl)-6-(2,5-dimethoxyphenyl)pyridine [4m] | 330 ± 10 nM | 34 ± 2 nM | 34 ± 4 nM |  |  |  |  |  |  |  |  | 

The next lines start with results.

Row | IC50 (A549 cells) | IC50 (HeLa cells [1]) | IC50 (MDA-MB-231 cells [2]) | plasma concentration at 6 h [5] | plasma concentration at 24 h [5] | relative binding capacity, % of colchicine binding [7] | peak plasma concentration [5] | Compound | effect on interphase microtubule network (HeLa cells [3]) | inhibition of new vessel growth (angiogenesis score, scale 0-3) [4] | inhibition of tubulin polymerization (bovine brain tubulin; compound at 10 μM) | effect on interphase microtubule network (MDA-MB-231 cells [6]) | inhibition of tubulin polymerization (bovine brain tubulin; compound at 1 μM)
5 |  |  |  | no longer detectable | no longer detectable | 78% |  | COc1ccc(/C=C\c2cc(OC)c(OC)c(OC)c2)cc1O [CA-4, Combretastatin-A4, reference compound] | very similar loss of the microtubule network | inhibition of new vessel growth | nearly completely blocked tubulin polymerization | very similar loss of the microtubule network | 
6 |  |  |  | dropping rapidly | below detection limit |  |  | COc1ccc(-c2cccc(-c3ccc(OC)c(O)c3)n2)c(OC)c1 [4s, 5-(6-(2,4-Dimethoxyphenyl)pyridine-2-yl)-2-methoxyphenol] |  | inhibition of new vessel growth; also recorded: scored significantly lower than the positive control (BV) |  |  | failed to inhibit tubulin polymerization
7 | 2640 ± 380 nM | 4.7 ± 0.9 nM | 69 ± 2.8 nM |  |  |  | lower peak concentrations than CA-4 | 2-Methoxy-5-(6-(3,4,5-trimethoxyphenyl)pyridine-2-yl)phenol [4t] |  | inhibition of new vessel growth; also recorded: scored significantly lower than the positive control (BV) | 32% |  | failed to inhibit tubulin polymerization
